From PubChem BioAssay
Compounds with a hit are over-represented: about 2.6% of the library has one in this group of screens.
MEKK3 PB1 HTS – raises or lowers MEK5 binding to the human MEKK3 PB1 domain; 290,000 tested, 1.4% active; binding response (% of control), % at 10 µM; bead-based flow cytometry, Alexa488-MEK5 binding to MEKK3; actives lie on both sides; 0 = blocked by unlabeled MEK5, 100 = vehicle;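 active means binding response more than 3 SD above or below the average of its plate-row segment, actives on both sides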;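 further: Alexa488 bead fluorescence after subtracting the streptavidin-only scavenger bead signal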
Target sequence (Q99759 whole entry, looked up, the tested form may be a part): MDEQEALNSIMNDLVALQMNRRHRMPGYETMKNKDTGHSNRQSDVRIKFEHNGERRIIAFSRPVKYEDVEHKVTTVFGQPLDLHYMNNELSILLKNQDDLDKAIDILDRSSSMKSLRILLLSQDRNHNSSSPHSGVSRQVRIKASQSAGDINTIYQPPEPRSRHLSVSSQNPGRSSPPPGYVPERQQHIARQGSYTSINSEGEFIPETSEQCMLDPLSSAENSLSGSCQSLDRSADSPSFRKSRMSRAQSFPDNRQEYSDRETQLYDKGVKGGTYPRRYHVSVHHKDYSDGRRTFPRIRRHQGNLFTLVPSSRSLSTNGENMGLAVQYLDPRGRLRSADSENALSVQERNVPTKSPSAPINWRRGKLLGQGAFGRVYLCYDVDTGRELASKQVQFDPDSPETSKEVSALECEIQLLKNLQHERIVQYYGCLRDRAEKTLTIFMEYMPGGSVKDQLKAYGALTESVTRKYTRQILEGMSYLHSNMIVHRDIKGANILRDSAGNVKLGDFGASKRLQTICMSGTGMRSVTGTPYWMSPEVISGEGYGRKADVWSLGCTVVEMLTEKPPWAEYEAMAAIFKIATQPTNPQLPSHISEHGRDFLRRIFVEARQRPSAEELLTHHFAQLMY
Hep lipid drop – modulators of hepatic lipid droplet formation | AML12 mouse hepatocytes, oleate lipid droplets, BODIPY imaging | inhibition, % at 6.5 µM | 240,000 tested, 0.4% active;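 active means lipid droplet intensity inhibited by at least 50%, with more than 500 cells counted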
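Material – mouse AML12 hepatocyte cell line, fixed after treatment · Compound dosing – one dose, 6.5 µM compound · Times – compound with oleate, overnight · Measured by – Image-based BODIPY and DAPI two-channel analysis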
MEKK2 WT-MEK5 – raises or lowers MEK5 binding to wildtype human MEKK2 PB1 domain; Q9Y2U5; bead flow cytometry, Alexa488-MEK5 binding to MEKK2 WT; actives lie on both sides; binding response (% of control), % at 10 µM; 290,000 tested, 1.1% active; AID 1531; in the data active means binding response below about 67% or above about 130%
MEKK2 mut-MEK5 – signal of MEK5 binding to mutant human MEKK2 PB1 domain; percent response, % at 10 µM; 290,000 tested, 0.35% active; bead flow cytometry, Alexa488-MEK5 binding to MEKK2 mutant; in the data active means percent response above about 24%, passing the limit was not always enough
MEKK2wt confirm – raises or lowers MEK5 binding to wildtype human MEKK2, retest; shares compounds with MEKK3 PB1 HTS; binding response (% of control), % at 10 µM; AID 1892; bead flow cytometry, Alexa488-MEK5 binding to MEKK2 WT; actives lie on both sides; 5,900 tested, 2.4% active; in the data active means binding response below about 16% or above about 210%; inactive means in between
MEKK2mut confirm – signal of MEK5 binding to mutant human MEKK2, retest; shares compounds with MEKK3 PB1 HTS; bead flow cytometry, Alexa488-MEK5 binding to MEKK2 mutant; percent response, % at 10 µM; 5,900 tested, 2% active; AID 1893; in the data active means percent response mostly above about 71%, no sharp cut-off; inactive means mostly below about 38%;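 further: higher means compound restores mutant binding toward wildtype level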
MEKK3-MEK5 inh – confirmation of inhibitors of MEK5 binding to human MEKK3; 5,900 tested, 1.8% active; bead flow cytometry, Alexa488-MEK5 binding to MEKK3; stronger effect = lower value; shares compounds with MEKK3 PB1 HTS; binding response (% of control), % at 10 µM;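 active means binding response below 72% of control, or above a set upper limit, though filed actives all read lower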;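 further: 100% = DMSO only wells and 0% = binding blocked by excess unlabeled MEK5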
An asterisk follows results filed as active; nt = no result given; [ ] = remark or other dose.

SMILES | MEKK3 PB1 HTS | Hep lipid drop | MEKK2 WT-MEK5 | MEKK2 mut-MEK5 | MEKK2wt confirm | MEKK2mut confirm | MEKK3-MEK5 inh
CCSC1=NC2(CCCCC2)Nc2sc3c(c21)CCCC3 | 3.0*[inhibitor] | 12 | 2.0*[inhibitor] | -16 | 97 | 1 | 97
C#CCOCCOCCOCCNc1nc(N2CCN(C(=O)[C@H](CCC(=O)O)n3cc(C(N)Cc4ccc(O)cc4)nn3)CC2)nc(N2CCN(C(=O)[C@H](CCC(=O)O)n3cc(C(N)CC(C)C)nn3)CC2)n1 (stereo partly drawn) | 108 | -4 | 108 | 5 | nt | nt | nt
CCOC(=O)CN1C(=O)C(C)(C)Oc2ccc(C(=O)Nc3ccccc3)cc21 | 72*[inhibitor] | nt | 75 | -11 | 101 | 5 | 100
Cc1cc(C)c(S(=O)(=O)N2CCCOC2CNC(=O)C(=O)NCc2ccco2)c(C)c1 (stereo not drawn) | 101 | -49 | 100 | 1 | nt | nt | nt
CC[C@@H]1CC=C[C@H]2[C@H]1C(=O)N(Cc1ccccc1)[C@H]2c1ccc2ccccc2c1 | 79*[inhibitor] | -29 | 94 | -7 | 99 | 14 | 102
Cc1ccc(SCC(=O)Nc2ccc(F)cc2[N+](=O)[O-])cc1C | 96 | -20 | 94 | -1 | nt | nt | nt
CCN1C(=O)/C(=C/C=C2\C=CN(CC)c3ccccc32)SC1=S | 75*[inhibitor] | 36 | 42*[inhibitor] | -6 | 90 | -5 | 102
COc1cccc(O)c1CN1CCC(C(=O)Nc2ccc(-c3cccc(C)c3)cc2)CC1 | 119 | 3 | 227* | 61* | 134 | 16 | 101
CC1CCCN(C(=O)CCS(=O)(=O)c2ccc3c(c2)NC(=O)C(C)S3)C1 (stereo not drawn) | 99 | -2 | 101 | 3 | nt | nt | nt
O=C(Nc1cccc(C(F)(F)F)c1)C(SCCO)c1ccccc1 (stereo not drawn) | 131* | 3 | 105 | 0 | 53 | -28 | 59*
CCN(CC)S(=O)(=O)c1cc(C)c(C)cc1Br | 61*[inhibitor] | -12 | 71*[inhibitor] | -4 | 103 | 3 | 103
Cc1c(C(=O)C(=O)N2CCN(C)CC2)c2ccccc2n1C | 117 | 0 | 113 | 1 | nt | nt | nt
CCOc1ccc2nc(NCCCNS(=O)(=O)c3ccc(C)cc3)c(C#N)cc2c1 | 130* | 36 | 94 | 4 | 97 | 0 | 105
Cc1nc2ccc(NC(=O)Cc3ccc4c(c3)OCCO4)cc2s1 | 102 | -2 | 99 | 6 | nt | nt | nt
Cn1ncc(Cl)c1C(=O)NNC(=O)Nc1cccc2ccccc12 | 102 | -11 | 104 | 3 | nt | nt | nt
CCN(CC)S(=O)(=O)c1ccc(C(=O)NC(C)(C)C)cc1 | 99 | -3 | 88 | -8 | nt | nt | nt
Cc1ccc(C)c(CN2CCC(CNC(=O)Nc3ccc(Br)cc3F)CC2)c1 | 109 | -11 | 140* | 22 | 148 | 18 | 104
O=C(O)CSc1nnc(-c2cccc(S(=O)(=O)N3CCOCC3)c2)n1-c1cccc(Cl)c1 | 102 | 8 | 104 | 8 | nt | nt | nt
Cn1nc(-c2ccc(Cl)cc2)cc1NC(=O)CC(C)(C)CC(=O)O | 129* | -1 | 124 | 26 | 96 | -3 | 93
CC(C)C(NC(=O)CNC(=O)OC(C)(C)C)C(=O)NCc1ccc(Cl)cc1 (stereo not drawn) | 88 | -14 | 48*[inhibitor] | -18 | 104 | -3 | 98
O=c1ccc(Cl)cn1Cc1ccccc1F | 127* | -2 | 91 | 7 | 95 | -2 | 95
CCc1nc(SCC(=O)NNC(=O)C(C)C)c2ccccc2n1 | 106 | -11 | 107 | 2 | nt | nt | nt
C=CCON/C(CCC)=C1\C(=O)C(C(=O)OC)C(C)(C)CC1=NC (stereo not drawn) | 102 | -22 | 106 | 1 | nt | nt | nt
CC(=O)N1/C(=C/c2ccc(N(C)C)cc2)C(=O)c2ccccc21 | 55 | -22 | 36*[inhibitor] | -12 | 38 | -20 | 83
NC(=NCc1ccco1)NC(=O)c1ccccc1 | 110 | -1 | 114 | 3 | nt | nt | nt
N#Cc1c2nc3ccccc3nc2n2cc(NC(=O)c3ccc(F)cc3)ccc12 | 56*[inhibitor] | 6 | -1.0*[inhibitor] | -5 | 94 | 8 | 88
COc1cccc(CN(C)CC(=O)NNC(=O)c2ccc(Cl)cc2)c1 | 94 | -22 | 94 | 6 | nt | nt | nt
N#Cc1ccc(NC(=O)Cn2cnc(S(=O)(=O)N3CCc4ccccc43)c2)cc1 | 101 | 7 | 99 | 10 | nt | nt | nt
O=C(CN1C(=O)NC2(CCCC2)C1=O)N1CCc2ccccc2C1 | 97 | 3 | 89 | -8 | nt | nt | nt
